Laboratory results published in ChEMBL document CHEMBL4138211, “Regio- and stereoselective synthesis of dispirooxindole-pyrrolocarbazole hybrids via 1,3-dipolar cycloaddition reactions: Cytotoxic activity and SAR studies” (Eur J Med Chem, 2018).
Calls of active or inactive are those of the source. The calls are words filed in the database; no cut-off is given here.

Experiments:
[1] = tested on: MCF7; assay: Induction of apoptosis in human MCF7 cells assessed as early apoptotic cells at 5 uM after 6 hrs by Annexin V-FITC/propidium iodide staining based flow cytometry (reference value: 0.88%); format: functional
Procedure, shortened: (§1)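 Cells at 1×10⁵/mL exposed to 5, 10 or 20 μM (printed as μM/ml) for 6 h, with an untreated control. Harvested, PBS-washed and trypsinised, then spun at 200×g for 10 min. Stained with annexin V-FITC/propidium iodide for 10-15 min at 25 °C. Quadrant analysis gives live, early apoptotic, late apoptotic and necrotic fractions.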

[2] = tested on: MCF7; assay: Induction of apoptosis in human MCF7 cells assessed as late apoptotic cells at 10 uM after 6 hrs by Annexin V-FITC/propidium iodide staining based flow cytometry (reference value: 0.0%); format: functional; procedure, shortened: as §1
[3] = tested on: MCF7; assay: Induction of apoptosis in human MCF7 cells assessed as nuclear condensation by acridine orange/ethidium bromide staining-based fluorescence microscopic analysis; format: functional, cell-based
Procedure, shortened: (§2)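 Treated cells collected and washed in PBS (pH 7.2). Stained with a 1:1 AO/EtBr mixture (each dye […] in water) and held 2 min. Washed twice in PBS and viewed by fluorescence microscopy at 400× with 480 nm excitation. Green intact-membrane cells distinguished from orange/red membrane-damaged cells.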

[4] = tested on: MCF7; assay: Induction of apoptosis in human MCF7 cells assessed as viable cells at 20 uM after 6 hrs by Annexin V-FITC/propidium iodide staining based flow cytometry (reference value: 99.12%); format: functional; details: MCF7, 6 h, read-out: Activity; procedure, shortened: as §1
[5] = tested on: A549; assay: Induction of apoptosis in human A549 cells assessed as early apoptotic cells at 10 uM after 6 hrs by Annexin V-FITC/propidium iodide staining based flow cytometry (reference value: 0.77%); format: functional; procedure, shortened: as §1
[6] = tested on: MCF7; assay: Induction of apoptosis in human MCF7 cells assessed as viable cells at 5 uM after 6 hrs by Annexin V-FITC/propidium iodide staining based flow cytometry (reference value: 99.12%); format: functional; details: MCF7, 6 h, read-out: Activity; procedure, shortened: as §1
[7] = tested on: A549; assay: Induction of apoptosis in human A549 cells by acridine orange/ethidium bromide staining-based fluorescence microscopic analysis; format: functional, cell-based; procedure, shortened: as §2
[8] = tested on: A549; assay: Induction of apoptosis in human A549 cells assessed as necrotic cells at 10 uM after 6 hrs by Annexin V-FITC/propidium iodide staining based flow cytometry (reference value: 0.0%); format: functional; procedure, shortened: as §1
[9] = tested on: A549; assay: Induction of apoptosis in human A549 cells assessed as early apoptotic cells at 5 uM after 6 hrs by Annexin V-FITC/propidium iodide staining based flow cytometry (reference value: 0.77%); format: functional; procedure, shortened: as §1
[10] = tested on: MCF7; assay: Induction of apoptosis in human MCF7 cells assessed as late apoptotic cells at 20 uM after 6 hrs by Annexin V-FITC/propidium iodide staining based flow cytometry (reference value: 0.0%); format: functional; procedure, shortened: as §1
[11] = tested on: A549; assay: Induction of apoptosis in human A549 cells assessed as necrotic cells at 5 uM after 6 hrs by Annexin V-FITC/propidium iodide staining based flow cytometry (reference value: 0.0%); format: functional; procedure, shortened: as §1
[12] = tested on: MCF7; assay: Induction of apoptosis in human MCF7 cells assessed as cell shrinkage after 24 hrs by brightfield inverted light microscopic analysis; format: functional, cell-based
[13] = tested on: A549; assay: Induction of apoptosis in human A549 cells assessed as late apoptotic cells at 20 uM after 6 hrs by Annexin V-FITC/propidium iodide staining based flow cytometry (reference value: 0.0%); format: functional; procedure, shortened: as §1
[14] = tested on: MCF7; assay: Antiproliferative activity against human MCF7 cells after 48 hrs by MTT assay; format: functional, cell-based
Procedure, shortened: (§3)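 Cells grown 1×10⁴/well for 48 h to about 75% confluence. Medium then replaced with fresh medium containing serially diluted compounds, followed by a further 48 h. MTT added for 4 h at 37 °C and formazan dissolved in DMSO for 10 min. OD read at 620 nm. IC50 taken from the viability–concentration survival curve. Three independent experiments, each in triplicate.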

[15] = tested on: A549; assay: Induction of apoptosis in human A549 cells assessed as cell shrinkage after 24 hrs by brightfield inverted light microscopic analysis; format: functional, cell-based
[16] = tested on: A549; assay: Induction of apoptosis in human A549 cells assessed as viable cells at 5 uM after 6 hrs by Annexin V-FITC/propidium iodide staining based flow cytometry (reference value: 99.23%); format: functional; details: A549, 6 h, read-out: Activity; procedure, shortened: as §1
[17] = tested on: MCF7; assay: Induction of apoptosis in human MCF7 cells assessed as early apoptotic cells at 20 uM after 6 hrs by Annexin V-FITC/propidium iodide staining based flow cytometry (reference value: 0.88%); format: functional; procedure, shortened: as §1
[18] = tested on: A549; assay: Induction of apoptosis in human A549 cells assessed as necrotic cells at 20 uM after 6 hrs by Annexin V-FITC/propidium iodide staining based flow cytometry (reference value: 0.0%); format: functional; procedure, shortened: as §1
[19] = tested on: MCF7; assay: Induction of apoptosis in human MCF7 cells assessed as early apoptotic cells at 10 uM after 6 hrs by Annexin V-FITC/propidium iodide staining based flow cytometry (reference value: 0.88%); format: functional; procedure, shortened: as §1
[20] = tested on: A549; assay: Antiproliferative activity against human A549 cells after 48 hrs by MTT assay; format: functional, cell-based; procedure, shortened: as §3
[21] = tested on: MCF7; assay: Induction of apoptosis in human MCF7 cells assessed as damaged cell membranes by acridine orange/ethidium bromide staining-based fluorescence microscopic analysis; format: functional; procedure, shortened: as §2
[22] = tested on: MCF7; assay: Induction of apoptosis in human MCF7 cells assessed as necrotic cells at 20 uM after 6 hrs by Annexin V-FITC/propidium iodide staining based flow cytometry (reference value: 0.0%); format: functional; procedure, shortened: as §1
[23] = tested on: A549; assay: Induction of apoptosis in human A549 cells assessed as viable cells at 10 uM after 6 hrs by Annexin V-FITC/propidium iodide staining based flow cytometry (reference value: 99.23%); format: functional; details: A549, 6 h, read-out: Activity; procedure, shortened: as §1
[24] = tested on: MCF7; assay: Induction of apoptosis in human MCF7 cells assessed as necrotic cells at 10 uM after 6 hrs by Annexin V-FITC/propidium iodide staining based flow cytometry (reference value: 0.0%); format: functional; procedure, shortened: as §1
[25] = tested on: A549; assay: Induction of apoptosis in human A549 cells assessed as late apoptotic cells at 10 uM after 6 hrs by Annexin V-FITC/propidium iodide staining based flow cytometry (reference value: 0.0%); format: functional; procedure, shortened: as §1
[26] = tested on: MCF7; assay: Induction of apoptosis in human MCF7 cells assessed as increase in late apoptotic cells after 6 hrs by Annexin V-FITC/propidium iodide staining based flow cytometry; format: functional, cell-based; procedure, shortened: as §1
[27] = tested on: MCF7; assay: Induction of apoptosis in human MCF7 cells assessed as formation of floating cells after 24 hrs by brightfield inverted light microscopic analysis; format: functional, cell-based
[28] = tested on: A549; assay: Induction of apoptosis in human A549 cells assessed as nuclear fragmentation after 24 hrs by DAPI staining-based fluorescence microscopic analysis; format: functional, cell-based
Procedure, shortened: (§4)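 Cells plated on glass coverslips and treated for 24 h, then fixed. Permeabilised with 0.2% Triton X-100 for 10 min at room temperature. DAPI applied for 3 min under a coverslip. Nuclei inspected by fluorescence microscopy for condensed chromatin and fragmentation, against untreated cells.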

[29] = tested on: MCF7; assay: Induction of apoptosis in human MCF7 cells by acridine orange/ethidium bromide staining-based fluorescence microscopic analysis; format: functional, cell-based; procedure, shortened: as §2
[30] = tested on: MCF7; assay: Induction of apoptosis in human MCF7 cells assessed as nuclear fragmentation after 24 hrs by DAPI staining-based fluorescence microscopic analysis; format: functional, cell-based; procedure, shortened: as §4
[31] = tested on: MCF7; assay: Induction of apoptosis in human MCF7 cells assessed as membrane blebbing after 24 hrs by brightfield inverted light microscopic analysis; format: functional, cell-based
[32] = tested on: A549; assay: Induction of apoptosis in human A549 cells assessed as viable cells at 20 uM after 6 hrs by Annexin V-FITC/propidium iodide staining based flow cytometry (reference value: 99.23%); format: functional; details: A549, 6 h, read-out: Activity; procedure, shortened: as §1
[33] = tested on: MCF7; assay: Induction of apoptosis in human MCF7 cells assessed as increase in early apoptotic cells after 6 hrs by Annexin V-FITC/propidium iodide staining based flow cytometry; format: functional, cell-based; procedure, shortened: as §1
[34] = tested on: A549; assay: Induction of apoptosis in human A549 cells assessed as increase in early apoptotic cells after 6 hrs by Annexin V-FITC/propidium iodide staining based flow cytometry; format: functional, cell-based; procedure, shortened: as §1
[35] = tested on: MCF7; assay: Induction of apoptosis in human MCF7 cells assessed as viable cells at 10 uM after 6 hrs by Annexin V-FITC/propidium iodide staining based flow cytometry (reference value: 99.12%); format: functional; details: MCF7, 6 h, read-out: Activity; procedure, shortened: as §1
[36] = tested on: A549; assay: Induction of apoptosis in human A549 cells assessed as formation of floating cells after 24 hrs by brightfield inverted light microscopic analysis; format: functional, cell-based
[37] = tested on: MCF7; assay: Induction of apoptosis in human MCF7 cells assessed as necrotic cells at 5 uM after 6 hrs by Annexin V-FITC/propidium iodide staining based flow cytometry (reference value: 0.0%); format: functional; procedure, shortened: as §1
[38] = tested on: MCF7; assay: Induction of apoptosis in human MCF7 cells assessed as late apoptotic cells at 5 uM after 6 hrs by Annexin V-FITC/propidium iodide staining based flow cytometry (reference value: 0.0%); format: functional; procedure, shortened: as §1
[39] = tested on: A549; assay: Induction of apoptosis in human A549 cells assessed as late apoptotic cells at 5 uM after 6 hrs by Annexin V-FITC/propidium iodide staining based flow cytometry (reference value: 0.0%); format: functional; procedure, shortened: as §1
[40] = tested on: A549; assay: Induction of apoptosis in human A549 cells assessed as early apoptotic cells at 20 uM after 6 hrs by Annexin V-FITC/propidium iodide staining based flow cytometry (reference value: 0.77%); format: functional; procedure, shortened: as §1
[41] = tested on: A549; assay: Induction of apoptosis in human A549 cells assessed as membrane blebbing after 24 hrs by brightfield inverted light microscopic analysis; format: functional, cell-based
[42] = tested on: A549; assay: Induction of apoptosis in human A549 cells assessed as increase in late apoptotic cells after 6 hrs by Annexin V-FITC/propidium iodide staining based flow cytometry; format: functional, cell-based; procedure, shortened: as §1

## O=C1Nc2ccccc2[C@]12N[C@H](c1ccccc1)[C@H](c1cccs1)[C@@]21CCc2c([nH]c3ccc(Cl)cc23)C1=O
[1]
  Activity: 8.19%
[2]
  Activity: 12.82%
[3]
  Activity: Active
[4]
  viability at 20 µM: 35.1%
[5]
  Activity: 17.35%
[6]
  viability at 5 µM: 82.5%
[7]
  Activity: Active
[8]
  Activity: 2.81%
[9]
  Activity: 28.95%
[10]
  Activity: 30.2%
[11]
  Activity: 1.15%
[12]
  Activity: Dose-dependent effect
[13]
  Activity: 28.7%
[14]
  Activity: Dose-dependent effect
[14]; MCF7, 48 h
  IC50: 13 µM
[15]
  Activity: Dose-dependent effect
[16]
  viability at 5 µM: 63.2%
[17]
  Activity: 33.56%
[18]
  Activity: 1.85%
[19]
  Activity: 23.3%
[20]
  Activity: Dose-dependent effect
[20]; A549, 48 h
  IC50: 14 µM
[21]
  Activity: Active
[22]
  Activity: 1.12%
[23]
  viability at 10 µM: 72.2%
[24]
  Activity: 0.98%
[25]
  Activity: 7.65%
[26]
  Activity: Dose-dependent effect
[27]
  Activity: Dose-dependent effect
[28]
  Activity: Active
[29]
  Activity: Active
[30]
  Activity: Active
[31]
  Activity: Dose-dependent effect
[32]
  viability at 20 µM: 37.3%
[33]
  Activity: Dose-dependent effect
[34]
  Activity: Dose-dependent effect
[35]
  viability at 10 µM: 62.9%
[36]
  Activity: Dose-dependent effect
[37]
  Activity: 1.81%
[38]
  Activity: 7.55%
[39]
  Activity: 6.7%
[40]
  Activity: 32.15%
[41]
  Activity: Dose-dependent effect
[42]
  Activity: Dose-dependent effect
